# In ChEMBL document CHEMBL1122229, “alpha-adrenoreceptor reagents. 1. Synthesis of some 1,4-benzodioxans as selective presynaptic alpha 2-adrenoreceptor antagonists and potential antidepressants” (J Med Chem, 1983):
# Calls of active or inactive are those of the source. No cut-off for these calls is given here.
# Tests used:
# [1] = In vitro antagonism at Alpha-2 adrenergic receptor in rat or mouse vas deferens relative to RX781094.; assay type: functional
# Summary of the method: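 Prostatic half of vas deferens from male Sprague–Dawley rats (200–250 g; Krebs, 30 °C, 95% O2/5% CO2, 0.1 Hz, 3-ms, 40 V) or from mice (magnesium-free Krebs, 100–140 V). Tension 0.5 g; isometric twitch recording. […] The concentration giving 50% reversal of the inhibition was compared with standard 5 in the same tissue.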
# [2] = biological target: T1, Adrenergic receptor alpha-1 (Rattus norvegicus) (UniProt P15823+P23944+P43140); experiment: In vitro postsynaptic antagonist potency at alpha-1 adrenergic receptor in rat anococcygeus relative to compound 5 (RX781094); AG means compound is agonist.; assay type: functional; settings: filed as agonist
# [3] = biological target: T2, Adrenergic receptor alpha-2 (Rattus norvegicus) (UniProt P22086+P19328+P22909); experiment: In vitro presynaptic agonist potency at alpha-2 adrenergic receptor in rat or mouse vas deferens relative to clonidine; assay type: functional, tissue-based
# Summary of the method: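 Field-stimulated rat or mouse vas deferens under 0.5 g tension, at 0.1 Hz with 3-ms pulses, 30 °C, gassed with 95% O2/5% CO2. Contractions were recorded isometrically. Standard dose-response curves were run before and after each analogue curve. Potency was expressed relative to the standard in the same experiment.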
# [4] = biological target: T1, Adrenergic receptor alpha-1 (Rattus norvegicus); experiment: In vitro postsynaptic agonist potency at alpha-1 adrenergic receptor in rat anococcygeus muscle relative to phenylephrine; assay type: functional, tissue-based
# [5] = biological target: T2, Adrenergic receptor alpha-2 (Rattus norvegicus); experiment: In vitro presynaptic agonist potency at alpha-2 adrenergic receptor in rat or mouse vas deferens relative to clonidine; IA means inactive; assay type: functional, tissue-based
# Summary of the method: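 Field-stimulated rat or mouse vas deferens (Krebs, 30 °C, 95% O2/5% CO2, 3-ms pulses at 0.1 Hz) with isometric twitch recording. […] Standard dose-response curves were run before and after the analogue's curve.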
# [6] = biological target: T1, Adrenergic receptor alpha-1 (Rattus norvegicus); experiment: In vitro postsynaptic agonist potency at alpha-1 adrenergic receptor in rat anococcygeus muscle relative to phenylephrine; IA means inactive.; assay type: functional, tissue-based
# Summary of the method: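 Rat anococcygeus muscle (male Sprague–Dawley rats, 200–250 g) suspended at 0.5 g initial tension in a 50-mL organ bath. […] Standard dose-response curves were run before and after the analogue's curve.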
# [7] = biological target: T2, Adrenergic receptor alpha-2 (Rattus norvegicus); experiment: In vitro presynaptic antagonist potency at alpha-2 adrenergic receptor in rat or mouse vas deferens relative to compound 5 (RX781094); assay type: functional, tissue-based
# Summary of the method: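 Prostatic halves of rat vas deferens (male Sprague–Dawley rats, 200–250 g; Krebs, 30 °C, 95% O2/5% CO2; 3-ms, 40 V, 0.1 Hz field pulses) or mouse vas deferens (Mg-free Krebs, 30 °C; 3-ms pulses, 0.1 Hz, 100–140 V) were used, with isometric twitch recording. […] The concentration giving 50% reversal was compared with the RX781094 standard in the same tissue.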
# [8] = biological target: T1, Adrenergic receptor alpha-1 (Rattus norvegicus); experiment: In vitro postsynaptic antagonist potency at alpha-1 adrenergic receptor in rat anococcygeus relative to compound 5 (RX781094); assay type: functional
# [9] = tested on: Alpha-2 adrenergic receptor (Rattus norvegicus); experiment: In vitro presynaptic antagonist potency at alpha-2 adrenergic receptor in rat or mouse vas deferens; IA means compound is inactive.
# [10] = biological target: T1, Adrenergic receptor alpha-1 (Rattus norvegicus); experiment: In vitro postsynaptic antagonist potency at alpha-1 adrenergic receptor in rat anococcygeus relative to compound 5 (RX781094); IA means compound is inactive.; assay type: functional
# [11] = biological target: T1, Adrenergic receptor alpha-1 (Rattus norvegicus); experiment: Ratio of presynaptic antagonist potency to postsynaptic antagonist potency; assay type: functional
# [12] = tested on: Alpha-2 adrenergic receptor (Rattus norvegicus); experiment: In vitro presynaptic agonist potency at alpha-2 adrenergic receptor in rat or mouse vas deferens relative to clonidine; Inactive
# [13] = biological target: T1, Adrenergic receptor alpha-1 (Rattus norvegicus); experiment: In vitro postsynaptic antagonist potency at alpha-1 adrenergic receptor in rat anococcygeus.; assay type: functional
SMILES,Agonist potency [5],Agonist potency [6],Antagonist potency [7],Antagonist potency [8],Selectivity [11],Antagonist potency [1],other results
Cc1ccc(C)c2c1OCC(C1=NCCN1)O2 (centres undefined),–,–,–,–,–,0.005,Antagonist potency [2]: Agonist; Agonist potency [3]: 0.19; Agonist potency [4]: 2.5
Cc1cccc2c1OC(C1=NCCN1)CO2 (centres undefined),–,–,0.5,–,–,–,Antagonist potency [2]: Agonist; Agonist potency [3]: 0.01; Agonist potency [4]: 2.1
Oc1cccc2c1OC(C1=NCCN1)CO2 (centres undefined),inactive,inactive,–,0.2,0.2,0.04,–
c1ccc2c(c1)OCC(c1nc3ccccc3[nH]1)O2 (centres undefined),inactive,inactive,0.0003,< 0.02,–,–,–
O=[N+]([O-])c1cccc2c1OC(C1=NCCN1)CO2 (centres undefined),inactive,inactive,–,0.09,0.22,0.02,–
Clc1ccc2c(c1)OCC(C1=NCCN1)O2 (centres undefined),–,–,–,1,0.01,0.01,Agonist potency [12]: inactive; Agonist potency [4]: 0.005
O=[N+]([O-])c1ccc2c(c1)OCC(C1=NCCN1)O2 (centres undefined),inactive,inactive,–,< 0.02,–,<0.0003,–
Clc1cc2c(cc1Cl)OC(C1=NCCN1)CO2 (centres undefined),–,inactive,0.003,0.3,0.01,–,Agonist potency [12]: inactive
Oc1ccc2c(c1)OCC(C1=NCCN1)O2 (centres undefined),–,–,–,–,–,0.017,Antagonist potency [2]: Agonist; Agonist potency [3]: 0.015; Agonist potency [4]: 0.55
c1ccc2cc3c(cc2c1)OCC(C1=NCCN1)O3 (centres undefined),inactive,inactive,0.001,0.01,0.1,–,–
Clc1cccc2c1OC(C1=NCCN1)CO2 (centres undefined),–,–,–,–,–,0.49,Antagonist potency [2]: Agonist; Agonist potency [3]: 0.67; Agonist potency [4]: 0.4
Brc1ccc2c(c1)OCC(C1=NCCN1)O2 (centres undefined),–,–,–,–,–,0.01,Antagonist potency [10]: inactive; Agonist potency [12]: inactive; Agonist potency [4]: 0.05
Clc1ccc(Cl)c2c1OCC(C1=NCCN1)O2 (centres undefined),–,–,0.26,–,–,–,Antagonist potency [2]: Agonist; Agonist potency [3]: 0.02; Agonist potency [4]: 0.55
Cc1cc2c(cc1C)OC(C1=NCCN1)CO2 (centres undefined),–,inactive,–,0.64,0.1,0.06,Agonist potency [12]: inactive
COc1cccc2c1OC(C1=NCCN1)CO2 (centres undefined),inactive,inactive,–,0.9,0.14,0.12,–
Oc1ccc2c(c1)OC(C1=NCCN1)CO2 (centres undefined),–,–,–,–,–,0.036,Antagonist potency [2]: Agonist; Agonist potency [3]: 0.15; Agonist potency [4]: 1.1
CC(C)(C)c1ccc2c(c1)OCC(C1=NCCN1)O2 (centres undefined),inactive,inactive,0.01,0.1,0.1,–,–
Oc1cccc2c1OCC(C1=NCCN1)O2 (centres undefined),–,–,–,–,–,0.018,Antagonist potency [2]: Agonist; Agonist potency [12]: inactive; Agonist potency [4]: 0.017
COc1cccc2c1OCC(C1=NCCN1)O2 (centres undefined),inactive,–,–,–,–,0.001,Antagonist potency [10]: inactive; Agonist potency [4]: 5
Nc1nc(N)nc(C2COc3ccccc3O2)n1 (centres undefined),–,inactive,–,–,–,–,Antagonist potency [9]: inactive; Antagonist potency [10]: inactive; Agonist potency [12]: inactive
COc1ccc2c(c1)OCC(C1=NCCN1)O2 (centres undefined),inactive,–,–,–,–,0.006,Agonist potency [4]: 0.005
COc1ccc2c(c1)OC(C1=NCCN1)CO2 (centres undefined),inactive,inactive,–,0.225,0.09,0.02,–
Fc1ccc2c(c1)OCC(C1=NCCN1)O2 (centres undefined),–,inactive,–,0.1,0.1,0.01,Agonist potency [12]: inactive

# More lines, main results first:
Agonist potency [5],Agonist potency [6],Antagonist potency [7],Antagonist potency [8],Selectivity [11],SMILES,Antagonist potency [1],other results
inactive,inactive,< 0.0003,< 0.023,–,Nc1noc(CC2COc3ccccc3O2)n1 (centres undefined),–,–
inactive,inactive,–,–,–,c1ccc2c(c1)OCC(c1nn[nH]n1)O2 (centres undefined),–,Antagonist potency [9]: inactive; Antagonist potency [10]: inactive
inactive,inactive,0.013,< 0.023,–,c1ccc2c(c1)OCC(Cn1ccnc1)O2 (centres undefined),–,–
inactive,inactive,0.001,0.01,0.1,c1ccc2c(c1)OCC(c1ncc[nH]1)O2 (centres undefined),–,–
inactive,–,–,–,–,NC(=NO)C1COc2ccccc2O1 (centres undefined),–,Antagonist potency [13]: 0.01
inactive,inactive,0.003,1,0.003,CC1CN=C(C2COc3ccccc3O2)N1 (centres undefined),–,–
inactive,inactive,0.045,0.14,0.33,c1ccc2c(c1)OCC(CC1=NCCN1)O2 (centres undefined),–,–
inactive,inactive,0.001,0.1,0.01,CCCC/N=C(\NCCCC)C1COc2ccccc2O1 (centres undefined),–,–
–,inactive,0.001,0.1,0.01,COc1cccc(OC)c1OCC/N=C(\N)C1COc2ccccc2O1 (centres undefined),–,Agonist potency [3]: 0.0001
inactive,inactive,–,0.1,–,COCC/N=C(\N)C1COc2ccccc2O1 (centres undefined),–,Antagonist potency [9]: inactive
inactive,inactive,0.004,0.25,0.016,c1ccc2c(c1)OCC(Cc1ncc[nH]1)O2 (centres undefined),–,–
inactive,inactive,–,–,–,c1ccc2c(c1)OCC(C1=NCCS1)O2 (centres undefined),–,Antagonist potency [9]: inactive; Antagonist potency [10]: inactive
inactive,inactive,0.01,0.1,0.1,c1ccc2c(c1)OCC(C1=NCCCN1)O2 (centres undefined),–,–
inactive,inactive,< 0.001,0.024,–,N/C(=N\CCCO)C1COc2ccccc2O1 (centres undefined),–,–
inactive,inactive,0.0001,0.01,0.01,N=C(C1COc2ccccc2O1)N1CCCCC1 (centres undefined),–,–
inactive,inactive,0.0001,0.01,0.01,CC1(C)CN=C(C2COc3ccccc3O2)N1 (centres undefined),–,–
inactive,–,0.01,–,–,N=C(N)C1COc2ccccc2O1 (centres undefined),–,Agonist potency [4]: 0.05
inactive,inactive,–,–,–,N=C(NN1CCOCC1)C1COc2ccccc2O1 (centres undefined),–,Antagonist potency [9]: inactive; Antagonist potency [10]: inactive
inactive,inactive,0.0003,0.1,0.003,CN1CCN=C1C1COc2ccccc2O1 (centres undefined),–,–
inactive,inactive,0.0003,0.03,0.01,N=C(NCCc1ccccc1)C1COc2ccccc2O1 (centres undefined),–,–
